High-throughput results from PubChem.
An excerpt weighted towards active compounds, which were near 2.7% of everything screened.
TPT1 inhibitor = Candida albicans TPT1 enzyme inhibitors, primary screen, biochemical, fluorescence polarization. recombinant caTPT1, FP RNA substrate dephosphorylation. inhibition, % at 5 µM. 300,000 tested, 0.81% active. AID 1962, 2009;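 active = inhibition above the mean of all tested compounds plus 3 SD, set per screening campaign, cut at about 24% in these data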;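 also: plate controls were DMSO alone for no effect and ferristatin control at 100 nM for full effect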
HNF4A DNA FP = change in binding of human HNF4A to DNA, primary screen, biochemical, fluorescence polarization, FITC-DNA; 1 h; activity change, % at 10 µM; 360,000 tested, 0.3% active; Hepatocyte nuclear factor 4-alpha (Homo sapiens), P41235; in the data active = activity change above about 30%, passing the limit was not always enough
NadD block = inhibitors of S. aureus NadD, primary screen, biochemical, colorimetric, uHTS. inhibition, % at 20 µM. purified NadD enzyme, colorimetric absorbance read-out. Nicotinate-nucleotide adenylyltransferase NadD (Staphylococcus aureus N315). AID 602399, 2012. 360,000 tested, 0.78% active; in the data active = inhibition above about 26%
PP1 counter = PP1-alpha phosphatase inhibitors, primary screen, counter-screen for PP5 inhibitor project, biochemical, fluorescence, OMFP substrate, single point; inhibition, % at 6.7 µM; AID 2235, 2010; 320,000 tested, 0.9% active; Serine/threonine-protein phosphatase PP1-alpha catalytic subunit (Homo sapiens), P62136; purified PP1alpha;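 active = inhibition above the mean inhibition of all tested compounds plus 3 SD, computed separately for each screening campaign, cut at about 15% in these data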
Target sequence (P62136 whole entry, looked up): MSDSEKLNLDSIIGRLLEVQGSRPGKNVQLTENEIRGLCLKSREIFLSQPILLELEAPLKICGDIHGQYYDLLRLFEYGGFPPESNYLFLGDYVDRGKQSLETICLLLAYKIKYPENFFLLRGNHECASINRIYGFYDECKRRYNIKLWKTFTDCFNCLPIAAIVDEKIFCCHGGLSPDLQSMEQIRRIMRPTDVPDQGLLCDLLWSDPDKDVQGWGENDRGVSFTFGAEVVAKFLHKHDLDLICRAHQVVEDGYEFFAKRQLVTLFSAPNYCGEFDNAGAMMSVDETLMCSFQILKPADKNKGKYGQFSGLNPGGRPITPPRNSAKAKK
Rpn11 inh = Rpn11 (PSMD14) deubiquitinase inhibitors, primary screen, biochemical, fluorescence polarization, uHTS. AID 588493, 2011. inhibition, % at 20 µM. 360,000 tested, 0.59% active. human 26S proteasome, Ub4-pepOG fluorescence polarization; 20S core pre-blocked with epoxomicin. 26S proteasome non-ATPase regulatory subunit 14 (Homo sapiens), O00487;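 active = inhibition at 20 µM, scaled to each plate's controls, above about 33%, limit read from the data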
CSN inh = inhibitors of CSN-mediated cullin deneddylation, primary screen, biochemical, fluorescence polarization, uHTS; 360,000 tested, 0.38% active; inhibition, % at 12.5 µM; Purified CSN, SCF-Nedd8-OG deneddylation; AID 651999, 2013;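 active = pattern-corrected inhibition above about 35%, with an unprinted fluorescence ratio check between 0.5 and 1.5, limit read from the data, passing the limit was not always enough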;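 also: 0% = enzyme with substrate and 100% = substrate without enzyme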
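test system = HEK293T-derived human Csn5 enzyme | amount = 0.24 nM Csn5 enzyme, final concentration | medium = Tris/NaCl/DTT buffer, pH 7.5 | schedule = 90 min reaction at room temperature | signal = FP | evaluation = inhibition of Csn5 cleavage, % | compound dosing = single dose of 12.5 µM compound with 0.25% DMSO | probe or stimulus = 10 nM SCFSkp2-Nedd8OG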
Starred values were filed as active, the others as inactive; / = not tested or not shown.

SMILES | TPT1 inhibitor | HNF4A DNA FP | NadD block | PP1 counter | Rpn11 inh | CSN inh
CCC(Cc1ccccc1)OC(=O)c1ccccc1C(=O)O (centres undefined) | / | 1.7 | 0.9 | / | 1.0 | -1.9
CC(=O)Nc1cc(-c2cccc(C(=O)NCCN(C)C)c2)cn2c(-c3ccc(F)c(Cl)c3)cnc12 | / | 6.1 | -7.1 | / | 19.7 | 82.4*
Nc1nonc1-n1nnc(C(=O)N/N=C/c2ccc(Cl)cc2Cl)c1CN1CCCCC1 | 0.8 | 1.2 | 22.1 | -2.4 | -1.8 | 4.0
N#CCSc1nc2c(sc(=S)n2Cc2ccco2)c(=O)n1-c1ccc(F)cc1 | 0.8 | 57.6* | -0.5 | 10.2 | 10.1 | 5.0
COc1cc(C2C(C(=O)c3ccco3)=C(O)C(=O)N2c2cc(C)on2)cc(Br)c1O (centres undefined) | 1.5 | -0.1 | 2.7 | -0.9 | 2.0 | -0.1
CCCSc1nc(C)c(-c2csc(C(C#N)=C3CCCC3)n2)cc1C#N | 7.2 | -12.6 | 21.7 | 10.3 | 29.7 | 45.1*
COc1cc(C(C)=O)ccc1OCC(=O)N1CCc2ccccc2C1 | 1.9 | 1.1 | -0.1 | -0.4 | -1.5 | 92.3*
CC(C)C[C@H]1CN([C@@H](Cc2ccc(O)cc2)CN2CCC[C@@H]2CN2C(=S)NC[C@@H]2Cc2ccccc2)C(=S)N1CC1CCCCC1 | / | 2.2 | 21.7 | / | 10.4 | -0.5
CC(C)CCNc1nnnc2c1sc1nc(N3CCOCC3)c3c(c12)CC(C)(C)SC3 | 3.2 | -1.0 | 24.2 | -1.9 | 2.7 | 60.3*
COCC(=O)N1CCC(Oc2ccc(C(=O)NCc3cnc(C)cn3)cc2)CC1 | -0.9 | -0.6 | -3.7 | -5.4 | -2.4 | -4.0
COc1cc(/C=C2\S/C(=N/S(=O)(=O)c3ccc(C)cc3)NC2=O)c([N+](=O)[O-])cc1OC | -3.9 | -2.4 | 15.1 | 13.7 | 10.0 | -4.8
Cc1cc(C)c2nc(-c3ccccn3)cc(C(=O)Nc3ccc(S(=O)(=O)Nc4onc(C)c4C)cc3)c2c1 | 0.1 | -22.4 | 40.9* | 12.7 | 6.3 | 10.2
CC(Cc1ccccc1)NC(=O)CCCN1C(=O)c2ccccc2C1=O (centres undefined) | 1.1 | 1.8 | -0.4 | -1.4 | 8.7 | 3.5
CN(C)CCNC(=O)C1(C)Cc2c(-c3cccc(C(F)(F)F)c3)ccnc2O1 (centres undefined) | / | -3.3 | -0.4 | / | 0.7 | 5.4
O=C(Nc1cccnc1)c1cc2c(ccc3ccccc32)o1 | 0.7 | 2.9 | 2.6 | 8.7 | 61.9* | 30.7
COc1cccc(OCc2cc(C3Nc4ccccc4C(=O)N3Cc3ccco3)ccc2OC)c1 (centres undefined) | / | 6.0 | 30.5* | / | 30.2 | 4.7
CCN(CC)c1ccc2ccc(=O)oc2c1 | 8.8 | -1.2 | -0.2 | 0.2 | 3.0 | 4.9
O=C1CSC(=S)N1N=Cc1c(F)cccc1Cl | / | 3.5 | 15.5 | / | 11.7 | 5.1
O=C(NN1CCOCC1)c1ccc(Cl)cc1[N+](=O)[O-] | -0.5 | 5.0 | -1.1 | 0.9 | -17.0 | -4.7
CCOC(=O)c1c(NC(=O)CC2Sc3ccc(C(F)(F)F)cc3NC2=O)sc(C)c1C (centres undefined) | -0.9 | 2.2 | -0.9 | -5.2 | -7.0 | -5.9
CC(C)(C)NC(=O)C(c1ccc(-c2ccccc2)cc1)n1c(=O)c(-c2ccco2)nc2ccccc21 (centres undefined) | / | 46.0* | / | / | / | 28.3
CCOC(=O)C1(C)CCCN(C(=O)COc2ccccc2)C1 (centres undefined) | / | -1.0 | -1.3 | / | -9.5 | -2.8
O=C(N/N=C/c1ccco1)c1cc([N+](=O)[O-])cc([N+](=O)[O-])c1 | -1.3 | 2.4 | 3.4 | -1.7 | -0.3 | -8.8
COC(=O)CCC(=O)OC1(C)C(=O)C2=CN(CC3CC3)C(c3ccc(OC)cc3)=CC2=C(Br)C1=O (centres undefined) | -5.7 | -5.4 | 12.3 | 17.2* | -4.7 | -1.2
